Source: PubChem BioAssay
The list is not random: actives were taken first. Their share in the collection is about 1.2%.
HMGR II inh = E. faecalis class II HMG-CoA reductase inhibition; actives 0.41% (n = 190,000); inhibition, % at 10 µM; purified E. faecalis HMGR, NADPH absorbance 340 nm kinetic;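 active = inhibition above a set limit, the median over all tested compounds plus 3 SD, cut at about 9.5% in these data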;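 note: enzyme runs in reverse so mevalonate oxidation gives rising NADPH absorbance; 0% = complete reaction with DMSO and 100% = background rate lacking mevalonate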
PMI activator = increases human mannose-6-phosphate isomerase activity. actives 0.005% (n = 190,000). purified human PMI, coupled resazurin fluorescence, 20 min; stronger effect = higher value; 1 = vehicle control, 0 substrate-free wells. activation factor at 20 µM. AID 1214. P34949;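 active = activation factor of 2 or more at 20 µM, relative to plate controls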
Target sequence (P34949 whole entry, looked up): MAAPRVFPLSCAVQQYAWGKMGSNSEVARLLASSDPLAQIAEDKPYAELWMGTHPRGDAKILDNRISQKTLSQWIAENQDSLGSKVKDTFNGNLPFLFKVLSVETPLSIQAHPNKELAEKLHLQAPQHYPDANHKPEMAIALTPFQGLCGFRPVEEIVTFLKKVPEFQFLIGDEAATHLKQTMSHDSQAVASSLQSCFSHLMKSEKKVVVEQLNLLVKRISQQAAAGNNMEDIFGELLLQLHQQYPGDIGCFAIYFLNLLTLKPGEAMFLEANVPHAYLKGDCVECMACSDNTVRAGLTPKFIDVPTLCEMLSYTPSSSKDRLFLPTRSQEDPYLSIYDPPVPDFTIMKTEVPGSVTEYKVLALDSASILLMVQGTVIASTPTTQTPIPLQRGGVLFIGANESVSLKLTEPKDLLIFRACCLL
Diaph act CS = diaphorase activation or chemical reduction counter-screen; Diaphorase/resazurin coupled assay, resorufin fluorescence, 16 min; stronger effect = higher value; 1 = vehicle wells, 0 = NADH-free wells; activation factor at 20 µM; actives 0.005% (n = 190,000); AID 1229;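 active = diaphorase activity raised at least twofold by the compound at 20 µM; inactive = activation factor below 2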
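Material: bacterial diaphorase enzyme (C. kluyveri); amount: enzyme 0.07 U/mL final; reagent: NADH substrate 0.114 mM plus resazurin dye 0.1 mM, final; doses: single compound dose of 20 µM, 1% DMSO final; timing: 16 min enzyme reaction, ambient temperature; measured by: fluorescence of resorufin, 544 nm excitation, 590 nm emission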
NCF1 inh = p47phox (human) inhibition. inhibition, % at 24.7 µM. p47phox/p22phox peptide binding, fluorescence polarization, 2 h. actives 0.53% (n = 220,000). P14598;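 active = inhibition above about 30%, limit read from the data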;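 note: 0% = p47phox with labelled peptide and 100% = labelled peptide alone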
Redox H2O2 prof = compounds producing H2O2 with reducing agent – biochemical, NIH compound library profiling, artefact control for MLSCN library redox annotation, primary screen; DTT-dependent redox cycling H2O2, phenol red/HRP absorbance; 100% = 100 µM peroxide control, 0% = buffer; activation, % at 10 µM; actives 0.03% (n = 200,000); AID 878;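 active = activation of at least 50% relative to the plate's high and low controls in the primary single-dose screen; inactive = activation below 50%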;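 note: compound incubated with DTT at 0.8 mM final as the reducing agent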
PMI act hi M6P = increases human PMI activity with near-saturating mannose 6-phosphate | P34949 | activation factor at 20 µM | AID 1216 | actives 0.34% (n = 190,000) | coupled PMI enzyme assay, resazurin fluorescence, 20 min; stronger effect = higher value; 1 = untreated enzyme, 0 = substrate-free blank;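 active = activation factor of 2 or more at 20 µM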
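assay system = human phosphomannose isomerase with PGI, G6PDH, diaphorase coupling enzymes | quantity = 15 ng/mL PMI | incubation = enzyme reaction with compound 20 min at room temperature | medium = HEPES pH 7.4 buffer with MgCl2 and Tween-20 | compound dosing = one concentration, 20 µM, in 1% DMSO | measured by = Diaphorase-driven resazurin-to-resorufin fluorescence, excitation 544, emission 590 nm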
* = called active by the depositor; · = no result shown.

SMILES	HMGR II inh	PMI activator	Diaph act CS	NCF1 inh	Redox H2O2 prof	PMI act hi M6P
C=C1c2cc(C)ccc2NC(=O)N1c1ccc(C)cc1	-3	1.9	1	-15	1	2.4*
CCN(CC)CC(=O)Nc1ccc(/C(C)=N/NC2=NCCN2)cc1	9.7*	1.1	1.2	-3	-1	1.1
Oc1cccc2cc3cccc(O)c3c(O)c12	-1	1.8	0.9	21	-1	2.2*
Cc1ccc(C)c(NNC(N)=S)c1	-4	1.7	1.1	-14	-1	1.9
O=C(COc1cc(O)c2c(=O)cc(-c3ccccc3)oc2c1)c1ccc(F)cc1	1	0.9	0.9	32*	2	1
CC(OC(=O)C1=COCCO1)C(=O)Nc1ccccc1C#N (stereo not given)	-2	1	1	-10	0	1
CC(C(=O)OCc1nnc(-c2ccccc2)o1)N1C(=O)C2CCCCC2C1=O (stereo not given)	-5	0.9	1	-8	0	1
Cc1cc(-c2ccc([N+](=O)[O-])cc2)nc2ccccc12	0	1.2	1.1	-7	0	1.1
CC(C)(C)c1ccc(OCC(=O)NNC(=O)CCc2ccccc2)cc1	-8	0.9	0.9	61*	2	0.9
O=C(Nc1ccc(N2CCOCC2)cc1N1CCOCC1)c1ccc([N+](=O)[O-])cc1	1	1	1	-13	-3	1
CCC(C)(C)C1CCC2(CC1)NC(=S)N(c1ccccc1)N2 (stereo not given)	·	·	·	-13	·	·
CC(C)c1ccc(N2CC(C)(C)C2=O)cc1	2	1.1	1	-9	0	1.1
Cc1cn2nc(N)c3ccccc3c2n1	-3	1	0.9	-21	0	1
N#CC1(C#N)COC23CCCCC2C1(C#N)C(=N)O3 (stereo not given)	-9	0.9	0.8	141*	-1	0.7
COc1ccc(CNC(=O)C(NC(C)=O)C(=O)Nc2ccc(C(C)C)cc2)cc1 (stereo not given)	12*	1	0.9	4	-2	1
COc1ccc(NC(=O)C(NC(C)=O)C(=O)NCc2ccccc2OC)cc1 (stereo not given)	-4	1	0.9	-22	4	0.9
O=C(CSc1nnc(Cc2ccccc2)n1C1CCCCC1)N1CCOCC1	-3	0.9	0.9	98*	2	0.9
O=C1NC(Cc2c[nH]c3ccccc23)C(=O)N1Cc1ccc(CN2C(=O)NC(Cc3c[nH]c4ccccc34)C2=O)cc1 (stereo not given)	-1	0.9	0.9	-8	-1	0.9
Cc1ccc(C(c2nnnn2CS(=O)(=O)c2ccc(C)cc2)N2CCCC2)cc1 (stereo not given)	-2	1.1	1.2	39*	-1	1.1
Cc1ccc(-c2nc3ccccc3[nH]2)cc1NC(=O)c1sc2cc(Cl)ccc2c1Cl	-6	1	1.1	-14	0	1.1
O=C(c1cc2ccc([N+](=O)[O-])cc2oc1=O)N1CCOCC1	0	1	0.9	·	1	1
CCCCCCCCCC(=O)Nc1cccnc1	10*	1	0.8	0	0	1
CCOC(=O)C1=C(Cc2ccc(C)cc2)C(=O)c2ccccc2C1=O	2	1.2	0.6	30	0	1.5
CCCCNS(=O)(=O)c1ccc(NC(=O)c2c(-c3ccccc3Cl)noc2C)cc1	1	0.9	0.9	-49	0	0.9
O=C(c1ccc(Cl)cc1)C1C2C(=O)N(c3ccccc3)C(=O)C2C2CCCN21 (stereo not given)	-7	1.6	1	-13	2	2*
SMILES	HMGR II inh	PMI activator	Diaph act CS	NCF1 inh	Redox H2O2 prof	PMI act hi M6P
CC(C)(C)C(=O)NNC(=O)c1cc2sccc2s1	·	·	·	-4	·	·
CCN(CC)N=Nc1[nH]nc2nc(C)cc(C)c12	3	1.4	0.9	-5	-5	2*
Cc1ccccc1-c1oc(C)c(C)[n+]1[O-]	15*	1.3	0.9	-6	-1	1.2
NS(=O)(=O)c1ccc(-c2ccc(/C=C3\SC(=S)N(C4CCS(=O)(=O)C4)C3=O)o2)cc1 (stereo not given)	·	·	·	36*	·	·
Cc1cccn2c(=O)c3cc(C#N)c(=O)n(CC4CCCO4)c3nc12 (stereo not given)	-3	1.1	0.8	19	2	1
CCCCN1C(=O)/C(=C/C=C2\SCCN2C)SC1=S	-7	0.8	0.7	54*	0	0.5
CN1C2=CC=CC=CC2=[N+](C)C12C=CC(=[N+]([O-])[O-])C=C2[N+](=O)[O-] (stereo not given)	0	1	0.9	-58	-2	0.7
Cc1nc2ccccc2nc(=O)c1NNc1ccccc1	-4	0.9	0.8	74*	0	0.9
CCOCCCNCc1cc(Cl)cc(Cl)c1OCC	-4	1.1	1	-2	-1	1
O=C1C(Nc2ccc(O)cc2)=C/C(=N/S(=O)(=O)c2cccs2)c2ccccc21	1	0.9	1.1	31*	0	0.5
CCOC(=O)C1(C)/C(=N/Nc2ccccc2Cl)C(=O)C(=O)N1c1ccccc1 (stereo not given)	5	1.6	0.9	-14	-2	2.1*
Cc1nc(N2CCN(C)CC2)c2sc(=S)n(-c3ccccc3)c2n1	4	0.9	0.9	-10	0	0.9
Cc1ccc2c(c1)c1c3n2CCN(C(=O)CN2CCN(C)CC2)C3CCC1 (stereo not given)	2	1.1	0.9	-4	-2	0.8
O=C(CCCN1C(=O)/C(=C\c2cccs2)SC1=S)Nc1ccccn1	14*	0.9	0.9	-62	-2	1
Cc1cc(C(=O)OCC(=O)NC(C)C)c(C)o1	0	1	0.9	-10	0	1.1
COc1ccc2[nH]c3c(=O)n(CCCCC(=O)NCCC(C)C)c(=S)[nH]c3c2c1	-6	1.2	1	12	-2	1.1
CC(=O)Nc1cc(C(=O)OC(C(=O)c2ccccc2)c2ccccc2)ccc1C (stereo not given)	-1	0.7	0.7	49*	3	0.8
O=C1C2C3C=CC(C2C(=O)N1c1ccc(O)cc1)C1C2C(=O)N(c4ccc(O)cc4)C(=O)C2C31 (stereo not given)	·	·	·	34*	·	·
CCOC(=O)C1=C(CN2CC(C)CC(C)C2)NC(=O)NC1c1ccc2c(c1)OCO2 (stereo not given)	-1	0.9	0.8	1	-1	0.9
CN(C1CCCCC1)S(=O)(=O)c1ccc2c(c1)c(=O)c(C(=O)NCCCN1CCCC1)cn2C	-4	0.9	0.8	-2	-1	0.8
CC(=O)N1CC(=O)N(Cc2ccccc2)/C(=C/c2ccccc2)C1=O	-2	1.1	1.1	134*	-2	1
Nc1nn2cc(-c3ccccc3)nc2c2ccccc12	11*	0.9	0.8	-18	-1	0.8
